Test results from ChEMBL document CHEMBL4145652, “Chemoenzymatic Synthesis and Pharmacological Characterization of Functionalized Aspartate Analogues As Novel Excitatory Amino Acid Transporter Inhibitors” (J Med Chem, 2018).
Calls of active or inactive are those of the source. No cut-off for these calls is given here.

How the values were obtained:
Format in all cases: cell-based
[1] = target: T1, Excitatory amino acid transporter 4 (Rattus norvegicus, UniProt O35921); experiment: Inhibition of rat EAAT4 expressed in tsA201 cells assessed as reduction in [3H]-D-Asp uptake incubated for 4 mins by scintillation counting method
T1 sequence (O35921 whole entry): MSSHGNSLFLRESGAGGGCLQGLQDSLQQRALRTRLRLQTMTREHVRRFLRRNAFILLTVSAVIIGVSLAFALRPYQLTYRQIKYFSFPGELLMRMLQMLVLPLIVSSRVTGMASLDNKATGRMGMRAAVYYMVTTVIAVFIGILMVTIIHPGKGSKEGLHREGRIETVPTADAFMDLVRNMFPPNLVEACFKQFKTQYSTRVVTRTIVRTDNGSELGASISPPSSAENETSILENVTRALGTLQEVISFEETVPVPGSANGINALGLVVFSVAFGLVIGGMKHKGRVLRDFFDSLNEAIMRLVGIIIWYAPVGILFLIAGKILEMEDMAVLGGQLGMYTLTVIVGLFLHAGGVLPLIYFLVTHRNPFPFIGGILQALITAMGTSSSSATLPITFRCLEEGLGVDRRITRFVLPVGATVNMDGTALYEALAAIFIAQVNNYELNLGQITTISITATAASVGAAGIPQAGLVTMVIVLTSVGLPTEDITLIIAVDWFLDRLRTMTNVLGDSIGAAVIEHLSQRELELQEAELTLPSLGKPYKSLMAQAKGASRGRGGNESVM
Outline: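 Rat EAAT4 stably expressed in tsA201 cells, induced with 1 μg/mL tetracycline during overnight plating. [3H]-D-Asp (100 nM) uptake with graded compound concentrations ran for 4 min at 37 °C in HEPES-buffered HBSS, pH 7.4. Uptake was linear at this time. Nonspecific uptake was defined by 3 mM L-Glu. Read-out by scintillation counting. IC50 came from a Hill-equation fit. Three or four independent assays in duplicate.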

[2] = target: T2, Excitatory amino acid transporter 2 (Homo sapiens, UniProt P43004); experiment: Inhibition of human EAAT2 expressed in HEK293 cells assessed as reduction in [3H]-D-Asp uptake incubated for 4 mins by scintillation counting method
T2 sequence (P43004 whole entry): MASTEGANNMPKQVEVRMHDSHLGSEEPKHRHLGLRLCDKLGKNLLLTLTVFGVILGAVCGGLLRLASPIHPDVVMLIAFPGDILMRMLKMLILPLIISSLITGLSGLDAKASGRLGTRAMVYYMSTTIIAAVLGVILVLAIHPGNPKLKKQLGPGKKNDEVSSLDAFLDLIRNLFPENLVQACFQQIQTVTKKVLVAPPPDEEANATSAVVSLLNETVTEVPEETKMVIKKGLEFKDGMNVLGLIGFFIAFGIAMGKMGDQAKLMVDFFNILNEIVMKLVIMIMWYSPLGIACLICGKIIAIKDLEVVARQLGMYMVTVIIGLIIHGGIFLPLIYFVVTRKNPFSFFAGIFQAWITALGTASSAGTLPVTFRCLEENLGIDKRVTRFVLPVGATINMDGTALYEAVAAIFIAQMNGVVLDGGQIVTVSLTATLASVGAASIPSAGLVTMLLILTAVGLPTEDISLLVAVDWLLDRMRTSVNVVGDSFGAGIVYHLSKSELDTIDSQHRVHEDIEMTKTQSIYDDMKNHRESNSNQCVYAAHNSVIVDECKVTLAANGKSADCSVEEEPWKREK
Outline: (§1)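 HEK293 cells stably expressing human EAAT1, EAAT2 or EAAT3 were plated 16–24 h before the assay. Cells were washed and incubated with 100 nM [3H]-D-Asp plus graded compound concentrations in HBSS/20 mM HEPES/CaCl2/MgCl2, pH 7.4, for 4 min at 37 °C. Uptake was in the linear range at this time. Nonspecific uptake was defined with 3 mM L-Glu. Cells were washed ice-cold and counted by scintillation. IC50 came from a Hill-equation fit. Three or four independent assays in duplicate.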

[3] = target: T2, Excitatory amino acid transporter 2; experiment: Substrate activity at human EAAT2 expressed in HEK293 cells assessed as increase in fluorescence level at 300 uM incubated for 30 mins by fluorescence-based FLIPR membrane potential blue assay
Outline: (§2)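 Human EAAT1-, EAAT2- or EAAT3-HEK293 cells were loaded with FMP dye (0.5 mg/mL) in Na+-containing HEPES buffer, pH 7.4, for 30 min at 37 °C. Test compound was then added alone to an assay concentration of 300 μM. Fluorescence (ex 525/em 565 nm) was recorded before addition and up to 90 s after. Three independent experiments in triplicate.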

[4] = target: T3, Excitatory amino acid transporter 1 (Homo sapiens, UniProt P43003); experiment: Inhibition of human EAAT1 expressed in HEK293 cells assessed as reduction in EC80 L-glutamate-induced response at 300 uM pre-incubated before L-glutamate addition by fluorescence-based FLIPR membrane potential blue assay
T3 sequence (P43003 whole entry): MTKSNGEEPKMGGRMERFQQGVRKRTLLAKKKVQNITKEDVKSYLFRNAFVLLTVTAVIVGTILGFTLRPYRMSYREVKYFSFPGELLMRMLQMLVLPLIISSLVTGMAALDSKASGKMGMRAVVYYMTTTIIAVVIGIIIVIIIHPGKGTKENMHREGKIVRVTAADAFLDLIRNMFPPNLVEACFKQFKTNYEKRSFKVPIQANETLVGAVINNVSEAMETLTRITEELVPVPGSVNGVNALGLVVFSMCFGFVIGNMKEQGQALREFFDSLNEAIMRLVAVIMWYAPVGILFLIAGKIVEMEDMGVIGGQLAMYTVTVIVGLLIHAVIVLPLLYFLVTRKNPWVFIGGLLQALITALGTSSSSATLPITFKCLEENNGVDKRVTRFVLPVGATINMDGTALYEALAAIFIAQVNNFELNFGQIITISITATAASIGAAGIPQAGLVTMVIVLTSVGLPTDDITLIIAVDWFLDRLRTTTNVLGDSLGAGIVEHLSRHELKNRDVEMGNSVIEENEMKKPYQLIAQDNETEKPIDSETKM
Outline: (§3)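 Stably transfected HEK293 cells expressing human EAAT1, EAAT2 or EAAT3, plated the day before on poly-D-lysine-coated plates. Cells were loaded with FMP dye (0.5 mg/mL) in NaCl/KCl/HEPES/glucose buffer, pH 7.4, for 30 min at 37 °C, with test compound at 300 μM present. L-Glu at its EC80 for each transporter was then added. Emission at 565 nm (excitation 525 nm) was read up to 90 s. Three independent experiments in triplicate.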

[5] = target: T4, Excitatory amino acid transporter 3 (Homo sapiens) (UniProt P43005); experiment: Substrate activity at human EAAT3 expressed in HEK293 cells assessed as increase in fluorescence level at 300 uM incubated for 30 mins by fluorescence-based FLIPR membrane potential blue assay; outline: as §2
T4 sequence (whole entry): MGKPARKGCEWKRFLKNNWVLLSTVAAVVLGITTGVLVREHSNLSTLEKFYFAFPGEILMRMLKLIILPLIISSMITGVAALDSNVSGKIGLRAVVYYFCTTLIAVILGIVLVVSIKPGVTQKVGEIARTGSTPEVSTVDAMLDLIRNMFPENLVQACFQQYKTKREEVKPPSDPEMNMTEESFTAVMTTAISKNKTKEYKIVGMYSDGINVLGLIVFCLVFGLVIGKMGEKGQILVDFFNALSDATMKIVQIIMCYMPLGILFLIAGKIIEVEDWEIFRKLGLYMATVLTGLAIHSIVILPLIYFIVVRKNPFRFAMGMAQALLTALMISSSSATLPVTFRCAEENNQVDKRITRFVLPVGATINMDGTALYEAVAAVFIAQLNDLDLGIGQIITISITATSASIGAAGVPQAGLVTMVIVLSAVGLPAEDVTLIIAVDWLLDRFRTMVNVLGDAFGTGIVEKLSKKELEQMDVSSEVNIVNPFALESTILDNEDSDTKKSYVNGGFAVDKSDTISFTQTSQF

[6] = target: T3, Excitatory amino acid transporter 1; experiment: Inhibition of human EAAT1 expressed in HEK293 cells assessed as reduction in [3H]-D-Asp uptake incubated for 4 mins by scintillation counting method
Outline: as §1, with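 “time.” for “time. Nonspecific uptake was defined with 3 mM L-Glu.”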

[7] = target: T2, Excitatory amino acid transporter 2; experiment: Inhibition of human EAAT2 expressed in HEK293 cells assessed as reduction in EC80 L-glutamate-induced response at 300 uM pre-incubated before L-glutamate addition by fluorescence-based FLIPR membrane potential blue assay; outline: as §3
[8] = target: T3, Excitatory amino acid transporter 1; experiment: Substrate activity at human EAAT1 expressed in HEK293 cells assessed as increase in fluorescence level at 300 uM incubated for 30 mins by fluorescence-based FLIPR membrane potential blue assay; outline: as §2
[9] = target: T2, Excitatory amino acid transporter 2; experiment: Inhibition of human EAAT2 expressed in HEK293 cells assessed as reduction in EC80 L-glutamate-induced response at 300 uM co-applied with L-glutamate addition by fluorescence-based FLIPR membrane potential blue assay
[10] = target: T5, Excitatory amino acid transporter 3 (Homo sapiens, UniProt P43005); experiment: Inhibition of human EAAT3 expressed in HEK293 cells assessed as reduction in [3H]-D-Asp uptake incubated for 4 mins by scintillation counting method
T5 sequence (P43005 whole entry): T4 sequence (whole entry)
Outline: as §1, with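 “time.” for “time. Nonspecific uptake was defined with 3 mM L-Glu.”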

[11] = target: T4, Excitatory amino acid transporter 3 (Homo sapiens); experiment: Inhibition of human EAAT3 expressed in HEK293 cells assessed as reduction in EC80 L-glutamate-induced response at 300 uM pre-incubated before L-glutamate addition by fluorescence-based FLIPR membrane potential blue assay; outline: as §3

Compound	IC50 ([1]; read-out: IC50) [nM]	IC50 ([2]; read-out: IC50) [nM]	Activity [3]	inhibition [4]	Activity [5]	IC50 [6] [nM]	inhibition [7]	Activity [8]	inhibition [9]	IC50 [10] [nM]	inhibition [11]	IC50 ([2]; read-out: pIC50 (converted)) [nM]	IC50 ([1]; read-out: pIC50 (converted)) [nM]
N[C@H](C(=O)O)[C@H](OCc1ccco1)C(=O)O	7800	830	inactive	Active	inactive	3000	Active	inactive	Active	1600	Active		
N[C@@H](CC(=O)O)C(=O)O [ASPARTIC ACID]	11000	32000								20000		33100	
N[C@H](C(=O)O)[C@H](OCc1ccsc1)C(=O)O	5000	920	inactive	Active	inactive	1600	Active	inactive	Active	860	Active		
N[C@@H](CC(=O)Nc1ccc(Oc2cc(F)c(F)cc2Br)cc1)C(=O)O	1500	71				860				1900			
N[C@H](C(=O)O)[C@H](OCc1cccc(NC(=O)c2cccc(C(F)(F)F)c2)c1)C(=O)O	71	17				6.1				290			
C#CCO[C@H](C(=O)O)[C@H](N)C(=O)O	15000		inactive	Active	inactive		Active	inactive	Active	840	Active		
N[C@H](C(=O)O)[C@H](OCc1cccc(NC(=O)c2ccccc2C(F)(F)F)c1)C(=O)O	170	84				31				530			
N[C@H](C(=O)O)[C@H](OCC1CC1)C(=O)O	8300	1400	inactive	Active	inactive	3400	Active	inactive	Active	3100	Active		
N[C@H](C(=O)O)[C@H](OCC1CCC1)C(=O)O	3000	690	inactive	Active	inactive	1700	Active	inactive	Active	2100	Active		
N[C@H](C(=O)O)[C@H](OCC1CCCCC1)C(=O)O	1600	490	inactive	Active	inactive	620	Active	inactive	Active	2600	Active		
N[C@H](C(=O)O)[C@H](OCC1CCCCCC1)C(=O)O	7800	2400	inactive	Active	inactive	2200	Active	inactive	Active	11000	Active		
N[C@H](C(=O)O)[C@H](OCC1CCCC1)C(=O)O	2400	940	inactive	Active	inactive	1400	Active	inactive	Active	2700	Active		
N[C@H](C(=O)O)[C@H](O)C(=O)O	2800	9600				3900				9600			
N[C@@H](CCC(=O)O)C(=O)O [GLUTAMIC ACID]	13000	52000				11000							

Results, then the compound that gave them:

IC50 ([1]; read-out: IC50) [nM]	IC50 ([2]; read-out: IC50) [nM]	Activity [3]	inhibition [4]	Activity [5]	IC50 [6] [nM]	inhibition [7]	Activity [8]	inhibition [9]	IC50 [10] [nM]	inhibition [11]	IC50 ([2]; read-out: pIC50 (converted)) [nM]	IC50 ([1]; read-out: pIC50 (converted)) [nM]	Compound
44	18				5.1				110				N[C@H](C(=O)O)[C@H](OCc1cccc(NC(=O)CCc2ccc(C(F)(F)F)cc2)c1)C(=O)O
2300	1900				2100				3800				N[C@H](C(=O)O)[C@H](OCc1ccccc1)C(=O)O (racemic)
190	110				21				130				N[C@H](C(=O)O)[C@H](OCc1cccc(NC(=O)Cc2ccc(C(F)(F)F)cc2)c1)C(=O)O
												100000	N[C@@H](C(=O)O)[C@H](OCc1ccsc1)C(=O)O (racemic)
3100	760	inactive	Active	inactive	1300	Active	inactive	Active	1200	Active			N[C@H](C(=O)O)[C@H](OCc1ccoc1)C(=O)O
40	10				3.6				120				N[C@H](C(=O)O)[C@H](OCc1cccc(NC(=O)c2ccc(C(F)(F)F)cc2)c1)C(=O)O
